Results of several laboratories.
Lines come from different studies, so protocols differ.
Target: Serine/threonine-protein kinase ULK3 (ULK3, Homo sapiens, UniProt Q6PHR2)
Residues used in one study (Q6PHR2 1-472): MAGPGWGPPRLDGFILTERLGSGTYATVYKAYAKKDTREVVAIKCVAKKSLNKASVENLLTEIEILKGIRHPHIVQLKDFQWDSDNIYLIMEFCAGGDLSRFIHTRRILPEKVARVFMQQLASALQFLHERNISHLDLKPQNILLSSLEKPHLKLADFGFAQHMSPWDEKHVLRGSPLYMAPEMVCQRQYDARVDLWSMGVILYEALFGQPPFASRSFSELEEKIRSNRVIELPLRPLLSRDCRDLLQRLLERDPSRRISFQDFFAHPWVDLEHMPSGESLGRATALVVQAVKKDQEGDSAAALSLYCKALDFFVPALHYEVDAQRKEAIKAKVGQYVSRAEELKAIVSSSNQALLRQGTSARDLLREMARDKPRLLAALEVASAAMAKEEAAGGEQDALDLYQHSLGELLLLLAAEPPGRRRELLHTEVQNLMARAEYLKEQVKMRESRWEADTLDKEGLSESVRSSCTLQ

Cn1nc(C(F)(F)F)cc1-c1cnc(N2CCc3cc(S(=O)(=O)Nc4c(F)cc(Cl)cc4F)cc(N4CCCC4=O)c32)nc1  remaining binding (cell-free assay, competition with immobilised ligand; 1 µM): 100%
CCN(CC)CCNC(=O)c1c(C)[nH]c(/C=C2\C(=O)Nc3ccc(F)cc32)c1C  remaining signal (cell-free assay; 0.5 µM): 57.4%
CCCS(=O)(=O)Nc1ccc(F)c(C(=O)c2c[nH]c3ncc(-c4ccc(Cl)cc4)cc23)c1F  inhibition (enzyme activity, inhibitor; 1 µM): < 10%
Nc1ncnc2occ(-c3ccc(NC(=O)Nc4cc(C(F)(F)F)ccc4F)cc3)c12  remaining signal (cell-free assay, inhibitor; 20 µM): 0.6%
Cc1cc(NC(=O)c2cccc3cc(-c4cccc5[nH]nc(N)c45)ccc23)ccc1F  activity vs control (enzyme activity, inhibitor; 0.1 µM): 98%
Oc1cccc(-c2nc(N3CCOCC3)c3oc4ncccc4c3n2)c1  remaining signal (cell-free assay; 0.5 µM): 99.7%
O=C(Nc1cnn(-c2csc(C(=O)NC3COC3)c2)c1)Nc1ccccc1Cl  remaining activity (enzyme activity, inhibitor; 5 µM): 111%
COc1cc2ncnc(Nc3ccc(F)c(Cl)c3)c2cc1OCCCN1CCOCC1  remaining signal (cell-free assay; 0.5 µM): 108%
c1ccc(N2CCN(Cc3nc4ccccc4[nH]3)CC2)nc1  remaining binding (binding, competition with immobilised ligand; 1 µM): 100%
Cc1sc(C(=O)NC2COC2)cc1-n1cc(NC(=O)Nc2c(F)cccc2Cl)cn1  remaining activity (enzyme activity, inhibitor; 10 µM): 105%
Cc1cc(NC(=O)c2cccc(S(F)(F)(F)(F)F)c2)cc(-n2ccn3nc(-c4cccnc4)cc23)c1  remaining binding (cell-free assay, competition with immobilised ligand; 1 µM): 75.2%
O=C1Nc2ccc(Cl)cc2C1=Cc1cc(Cl)c(O)c(Cl)c1  remaining signal (cell-free assay; 0.5 µM): 92.2%
C[C@@]1(Cc2ccc(C#N)cc2)C(=O)N(c2cc(Cl)cc(Cl)c2)c2ncc(C(=O)NC3(c4nc(C5CCC5)no4)CC3)n21  remaining binding (cell-free assay, competition with immobilised ligand; 1 µM): 100%
COc1cccc2c(NCc3ccccc3)nc(-n3c(N)nc4ccccc43)nc12  inhibition (target engagement in cells, inhibitor, chemoproteomics; 20 mM): -11.6%
